These results are taken from ChEMBL document CHEMBL1126650, “Synthesis and structure-activity relationships of novel benzimidazole and imidazo[4,5-b]pyridine acid derivatives as thromboxane A2 receptor antagonists” (J Med Chem, 1993).

The term inhibition denotes how much of the control response was suppressed. Read a low inhibition as a response near the control. For orientation: Ki means a dissociation constant, usually derived from enzyme kinetics or from competition with a known ligand. Low readings indicate a stronger hold on the target, high ones a looser hold on the target.

The first experiment concerns the target T1, Thromboxane A2 receptor (Homo sapiens) (UniProt P21731).
T1 sequence (whole entry): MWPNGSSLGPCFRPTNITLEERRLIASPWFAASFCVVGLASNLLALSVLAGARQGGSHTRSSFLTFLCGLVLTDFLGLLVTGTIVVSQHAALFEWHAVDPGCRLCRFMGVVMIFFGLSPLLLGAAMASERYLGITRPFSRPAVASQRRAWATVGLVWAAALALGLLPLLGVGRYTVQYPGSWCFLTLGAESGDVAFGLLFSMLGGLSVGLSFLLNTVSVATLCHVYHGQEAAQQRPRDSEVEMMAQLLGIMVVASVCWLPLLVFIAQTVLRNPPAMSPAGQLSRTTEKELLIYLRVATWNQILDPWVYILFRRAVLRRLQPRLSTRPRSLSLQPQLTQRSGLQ
Description: In vitro for percent inhibition against TXA2 / PGH-2 receptor using [125I]PTA-OH in human platelets at 10 e-5 M. In outline: (§1)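 Washed human platelets from volunteer blood drawn into EDTA 5 mM and indomethacin 20 µM (final); PRP at 200 g, pellet at 2000 g. 5 × 10^7 platelets incubated 30 min at 37 °C with 0.1 nM [125I]PTA-OH in Tris/NaCl/dextrose/indomethacin buffer, pH 7.4. Screening at 10^-7 and 10^-5 M. Filtration, gamma counting. Nonspecific binding set by a tetrahydrocarbazole-acetic acid antagonist. Triplicate.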
In turn, `CC(C)(CC(=O)O)Cc1nc2cc(F)ccc2n1Cc1ccc(Br)cc1` had an inhibition of 95%.
On to `O=C(O)[C@H]1CCC[C@@H]1c1nc2cc(F)ccc2n1Cc1ccc(Cl)cc1`, for which the inhibition was 100%.
For the compound `O=C(O)CC1(Cc2nc3cc(F)ccc3n2Cc2ccc(Cl)cc2)CCCC1`, the inhibition came to 100%.
Compound `O=C(O)COc1ccc(CCNS(=O)(=O)c2ccccc2)cc1` gave an inhibition of 95%.
On the same count and under the same terms, the same measure for `O=C(O)CC1(Cc2nc3cc(F)ccc3n2Cc2ccc(Cl)cc2)CCCCC1`: 98%.
Same read-out and setting: then `CC(CC(=O)O)Cc1nc2ccccc2n1Cc1ccc(Cl)cc1` (stereo unspecified), with 100%; and `CC(C)(CC(=O)O)Cc1nc2ccccc2n1Cc1ccccc1`, with 95%.
In turn, `O=C(O)CCCSc1nc2cc(Cl)cnc2n1Cc1ccc(Br)cc1F` yielded an inhibition of 60%.
`CC(C)(CCC(=O)O)Cc1nc2cc(F)ccc2n1Cc1ccc(Cl)cc1` had an inhibition of 87%.
As to `CC(C)(CC(=O)O)Cc1nc2cc(F)ccc2n1Cc1ccc(Br)cc1F`, the inhibition turned out to be 100%.
`CC(C)(CC(=O)O)Cc1nc2ccccc2n1Cc1ccc([N+](=O)[O-])cc1` yielded an inhibition of 100%.
On the same count and under the same terms, then `O=C(O)[C@@H]1CC=CC[C@@H]1c1nc2cc(F)ccc2n1Cc1ccc(Cl)cc1`, with 96%.
Take `CC(Sc1nc2cc(F)ccc2n1Cc1ccc(Cl)cc1)C(=O)O` (stereo unspecified): the inhibition was 83%.
`CSc1ccc(Cn2c(CC(C)(C)CC(=O)O)nc3cc(Cl)cnc32)cc1` registered an inhibition of 87%.
Still for that read-out and setting: the same measure for `CC(C)(CC(=O)O)Cc1nc2ccccc2n1Cc1ccc(Cl)cc1`: 100%.
In turn, `CC(C)(CC(=O)O)Cc1nc2cc(Cl)ccc2n1Cc1ccc(Br)cc1F` gave an inhibition of 95%.
In turn, `O=C(O)[C@H]1CC[C@@H]1c1nc2cc(F)ccc2n1Cc1ccc(Cl)cc1` showed an inhibition of 97%.
The same measure, in the same setting: then `CC(C)(CC(=O)O)Cc1nc2ccccc2n1Cc1ccc(Br)cc1F`, with 99%.
Take `O=C(O)CC1(Cc2nc3cc(F)ccc3n2Cc2ccc(Cl)cc2)CC1`: the inhibition worked out at 98%.
`O=C(O)CC(Cc1nc2ccccc2n1Cc1ccc(Cl)cc1)c1ccccc1` (stereo unspecified) registered an inhibition of 17%.
Compound `CC(C)(CC(=O)O)Cc1nc2ccccc2n1Cc1ccc(O)cc1` came in with an inhibition of 96%.
`CC(C)(CC(=O)O)Cc1nc2cc(F)ccc2n1Cc1ccc(Cl)c(Cl)c1`: the inhibition was 92%.
On to `COc1ccc(Cn2c(CC(C)(C)CC(=O)O)nc3cc(F)ccc32)cc1`, for which the inhibition is 100%.
`CC(C)(CC(=O)O)Cc1nc2cc(F)ccc2n1Cc1ccc(Cl)cc1` showed an inhibition of 100%.
Compound `CC(C)(CC(=O)O)Cc1nc2cccnc2n1Cc1ccc(Cl)cc1` displayed an inhibition of 62%.
Turning to `CC(C)(CC(=O)O)Cc1nc2ccccc2n1Cc1ccc(F)cc1`, the inhibition came to 100%.
As for `CC(C)(Cc1nc2cc(F)ccc2n1Cc1ccc(Cl)cc1)C(=O)O`, the inhibition came out at 50%.
With `Cc1ccc(Cn2c(CC(C)(C)CC(=O)O)nc3ccccc32)cc1`, the inhibition worked out at 100%.
Turning to `CC(C)(CC(=O)O)c1nc2ccccc2n1Cc1ccc(Cl)cc1`, the inhibition was determined as 28%.

A further experiment addresses T1, Thromboxane A2 receptor (Homo sapiens). Description: Tested in vitro for percent inhibition against TXA2 / PGH-2 receptor using [125I]PTA-OH in human platelets at 10 e-7 M. The procedure, abridged:
as §1
Turning to `CC(C)(CC(=O)O)Cc1nc2cc(F)ccc2n1Cc1ccc(Br)cc1`, the inhibition amounted to 92%.
In turn, `O=C(O)[C@H]1CCC[C@@H]1c1nc2cc(F)ccc2n1Cc1ccc(Cl)cc1` came in with an inhibition of 37%.
As to `O=C(O)CC1(Cc2nc3cc(F)ccc3n2Cc2ccc(Cl)cc2)CCCC1`, the inhibition is 71%.
For `O=C(O)COc1ccc(CCNS(=O)(=O)c2ccccc2)cc1`, the inhibition was 13%.
Same read-out and setting: then `O=C(O)CC1(Cc2nc3cc(F)ccc3n2Cc2ccc(Cl)cc2)CCCCC1`, with 0%; and `CC(CC(=O)O)Cc1nc2ccccc2n1Cc1ccc(Cl)cc1` (stereo unspecified), with 10%.
Regarding `CC(C)(CC(=O)O)Cc1nc2ccccc2n1Cc1ccccc1`, the inhibition came to 13%.
`O=C(O)CCCSc1nc2cc(Cl)cnc2n1Cc1ccc(Br)cc1F` displayed an inhibition of 24%.
Still for that read-out and setting: the same measure for `CC(C)(CCC(=O)O)Cc1nc2cc(F)ccc2n1Cc1ccc(Cl)cc1`: 56%.
Still for that read-out and setting: the same measure for `CC(C)(CC(=O)O)Cc1nc2cc(F)ccc2n1Cc1ccc(Br)cc1F`: 98%.
Compound `CC(C)(CC(=O)O)Cc1nc2ccccc2n1Cc1ccc([N+](=O)[O-])cc1` came in with an inhibition of 83%.
Take `O=C(O)[C@@H]1CC=CC[C@@H]1c1nc2cc(F)ccc2n1Cc1ccc(Cl)cc1`: the inhibition amounted to 15%.
`CC(Sc1nc2cc(F)ccc2n1Cc1ccc(Cl)cc1)C(=O)O` (stereo unspecified) came in with an inhibition of 9%.
`CSc1ccc(Cn2c(CC(C)(C)CC(=O)O)nc3cc(Cl)cnc32)cc1` registered an inhibition of 82%.
For `CC(C)(CC(=O)O)Cc1nc2ccccc2n1Cc1ccc(Cl)cc1`, the inhibition was 85%.
Compound `CC(C)(CC(=O)O)Cc1nc2cc(Cl)ccc2n1Cc1ccc(Br)cc1F` showed an inhibition of 74%.
As to `O=C(O)[C@H]1CC[C@@H]1c1nc2cc(F)ccc2n1Cc1ccc(Cl)cc1`, the inhibition is 2%.
`CC(C)(CC(=O)O)Cc1nc2ccccc2n1Cc1ccc(Br)cc1F` yielded an inhibition of 88%.
With `O=C(O)CC1(Cc2nc3cc(F)ccc3n2Cc2ccc(Cl)cc2)CC1`, the inhibition is 80%.
In the case of `O=C(O)CC(Cc1nc2ccccc2n1Cc1ccc(Cl)cc1)c1ccccc1` (stereo unspecified), the inhibition was determined as 0%.
For the compound `CC(C)(CC(=O)O)Cc1nc2ccccc2n1Cc1ccc(O)cc1`, the inhibition came to 50%.
Still for that read-out and setting: the same measure for `CC(C)(CC(=O)O)Cc1nc2cc(F)ccc2n1Cc1ccc(Cl)c(Cl)c1`: 89%.
Same read-out and setting: then `COc1ccc(Cn2c(CC(C)(C)CC(=O)O)nc3cc(F)ccc32)cc1`, with 79%; and `CC(C)(CC(=O)O)Cc1nc2cc(F)ccc2n1Cc1ccc(Cl)cc1`, with 94%.
`CC(C)(CC(=O)O)Cc1nc2cccnc2n1Cc1ccc(Cl)cc1` came in with an inhibition of 41%.
Regarding `CC(C)(CC(=O)O)Cc1nc2ccccc2n1Cc1ccc(F)cc1`, the inhibition stood at 66%.
The same measure, in the same setting: then `CC(C)(Cc1nc2cc(F)ccc2n1Cc1ccc(Cl)cc1)C(=O)O`, with 0%; and `Cc1ccc(Cn2c(CC(C)(C)CC(=O)O)nc3ccccc32)cc1`, with 52%.
`CC(C)(CC(=O)O)c1nc2ccccc2n1Cc1ccc(Cl)cc1` displayed an inhibition of 0%.

Another experiment has as its target T2, Thromboxane A2 receptor (Homo sapiens, UniProt P21731).
T2 sequence (P21731 whole entry): T1 sequence (whole entry)
Description: Tested in vitro for inhibition constant against TXA2 / PGH-2 receptor using [125I]PTA-OH binding affinity to human platelets.
With `CC(C)(CC(=O)O)Cc1nc2cc(F)ccc2n1Cc1ccc(Br)cc1`, the affinity, expressed as Ki, was 12 nM.
Same read-out and setting: the same measure for `O=C(O)[C@H]1CCC[C@@H]1c1nc2cc(F)ccc2n1Cc1ccc(Cl)cc1`: 140 nM; for `O=C(O)CC1(Cc2nc3cc(F)ccc3n2Cc2ccc(Cl)cc2)CCCCC1`: 870 nM.
Same read-out and setting: then `CC(C)(CCC(=O)O)Cc1nc2cc(F)ccc2n1Cc1ccc(Cl)cc1`, with 23 nM; and `O=C(O)[C@@H]1CC=CC[C@@H]1c1nc2cc(F)ccc2n1Cc1ccc(Cl)cc1`, with 510 nM.
`CSc1ccc(Cn2c(CC(C)(C)CC(=O)O)nc3cc(Cl)cnc32)cc1` showed an inhibition constant Ki of 7 nM.
Take `O=C(O)[C@H]1CC[C@@H]1c1nc2cc(F)ccc2n1Cc1ccc(Cl)cc1`: the Ki is 810 nM.
Still for that read-out and setting: the same measure for `CC(C)(CC(=O)O)Cc1nc2ccccc2n1Cc1ccc(Br)cc1F`: 11 nM; for `O=C(O)CC1(Cc2nc3cc(F)ccc3n2Cc2ccc(Cl)cc2)CC1`: 52 nM; for `COc1ccc(Cn2c(CC(C)(C)CC(=O)O)nc3cc(F)ccc32)cc1`: 4 nM.
For the compound `CC(C)(CC(=O)O)Cc1nc2cc(F)ccc2n1Cc1ccc(Cl)cc1`, the affinity, expressed as Ki, was 7.8 nM.
In the case of `CC(C)(CC(=O)O)Cc1nc2cccnc2n1Cc1ccc(Cl)cc1`, the Ki was found to be 39 nM.
The compound `CC(C)(Cc1nc2cc(F)ccc2n1Cc1ccc(Cl)cc1)C(=O)O` came in with a Ki of 1700 nM.
